Assay outcomes as filed in PubChem BioAssay.
In the library only some 3.8% were active in any assay of this set; here they are far more common.
KCNQ1 pot = potentiators or activators of KCNQ1 channel, primary screen, cell-based, thallium flux, high-throughput; Potassium voltage-gated channel subfamily KQT member 1 (Homo sapiens), P51787; CHO-K1 KCNQ1, thallium flux FluxOR fluorescence; hits give high values; B-score at 10 µM; 310,000 compounds, 0.35% hits;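 active = fluorescence ratio B-score, a plate-corrected score, at least three library SD, with initial intensity B-score within 5 SD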
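Assay system: stable KCNQ1 CHO-K1 line; medium: assay buffer, equal DMSO in all wells; timing: 90 min dye loading and 20 min compound exposure, both at room temperature; technique: kinetic FluxOR thallium fluorescence, 10-s 1-Hz baseline, 110-s post-stimulus read; read-out basis: B score of baseline-normalized fluorescence ratio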
KCNK9 block = KCNK9 potassium channel inhibitors, primary screen, HEK293 cells, thallium flux | FluxOR thallium flux fluorescence; hits give low values | B-score at 10 µM | 310,000 compounds, 1.2% hits;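 active = ratio B-score over 3 SD below the library mean, with starting fluorescence within 5 SD of its mean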;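 note: negative B-score means less thallium flux so channel inhibition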
hERG protect = hERG rescue from dofetilide block, primary screen, cell-based, CHO-hERG, FluxOR thallium flux, dofetilide IC70 | Voltage-gated inwardly rectifying potassium channel KCNH2 (Homo sapiens), Q12809 | dofetilide IC70 present | activation (rescue from dofetilide block), less the hit threshold, % at 10 µM | 310,000 compounds, 0.51% hits;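 active = activation above the mean of controls blocked by dofetilide plus 5 SD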;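 note: thallium influx through hERG after potassium depolarization seen as dye fluorescence rise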
KCNK3 block = human KCNK3 channel inhibitors, primary screen, CHO cells, FluxOR thallium flux, B-score. FluxOR fluorescence; hits give low values. B-score at 10 µM. 340,000 compounds, 0.84% hits. Potassium channel subfamily K member 3 (Homo sapiens), O14649. AID 602410, 2012;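 active = B-score under library mean minus 4 SD, starting fluorescence ratio at most library mean plus 5 SD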;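 note: more negative B-score means stronger inhibition of thallium flux through KCNK3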
Kir21 inh = inhibitors of mouse Kir2.1 inward-rectifier potassium channel | Inward rectifier potassium channel 2 (Mus musculus), P35561 | HEK293-Kir2.1, FluxOR thallium flux fluorescence; hits give low values | B-score at 10 µM | 310,000 compounds, 0.85% hits;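 active = fluorescence ratio B-score at or below minus 3 SD of library scores, with starting-brightness B-score within 2 SD, cut at about -4.2 in these data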;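 note: channel flux triggered by added potassium and thallium sulfate stimulus; B-score of peak minus minimum fluorescence over baseline after thallium stimulus; more negative B-score means stronger Kir2.1 block with less thallium influx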
KCNQ1 inh = inhibitors of human KCNQ1 channel, primary screen, cell-based, thallium flux, high-throughput | CHO-K1 KCNQ1, FluxOR thallium flux fluorescence; hits give high values | B-score at 10 µM | 310,000 compounds, 1.3% hits | AID 2642, 2010;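 active = compounds whose thallium flux B-score, printed positive for inhibition, exceeds three library SD while starting fluorescence stays within three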;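 note: channel opened by potassium depolarization with thallium stimulus after 20 min compound exposure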
Numbers without * were called inactive; i = inactive; · = no result shown.

SMILES | KCNQ1 pot | KCNK9 block | hERG protect | KCNK3 block | Kir21 inh | KCNQ1 inh
COC(=O)C1Cc2c([nH]c3ccccc23)C2(CCN(Cc3ccccc3)CC2)N1 (stereo not given) | i | i | -6.9 | i | -6.85* | i
CCOc1ccc(NC(=O)CSc2nnc(C3CC3)n2C)cc1 | i | i | -4.9 | i | -1.08 | i
Cc1cc(C)c(NS(=O)(=O)c2cccc3cccnc23)c(C)c1 | i | i | -9.6 | i | -4.37* | i
O=S(=O)(NC(=S)NC1CCCCC1)c1ccc(Cl)cc1 | i | i | 5.5* | i | 0.47 | i
Cc1ccccc1S(=O)(=O)Oc1cccc2c(O)cccc12 | i | i | -8.5 | i | -4.28* | i
O=C(CCN1C(=O)/C(=C\C=C\c2ccccc2)SC1=S)Nc1cccc(C(=O)O)c1 | i | i | 44.8* | i | -0.26 | i
CCOC(=O)c1sc(NC(=O)CSc2nnc(C)s2)c(C(=O)OCC)c1C | i | -6.77* | -6.8 | i | 0.24 | i
Cc1ccc(S(=O)(=O)N2CCN=C2SCc2cccnc2)cc1 | i | i | -2.9 | i | -4.81* | i
Nc1nc(N)c(N=Nc2ccc(C(=O)O)cc2)c(N)n1 | 11* | i | -6.5 | i | 0.05 | i
CC(=O)Nc1cc2c(cc1Cl)-c1ccccc1C2O (stereo not given) | · | · | · | i | · | ·
O=[n+]1c2c(n([O-])c3cc(F)c(N4CCCC4)cc31)CCCC2 | i | i | -16.1 | i | -4.12 | 9*
Cc1ccc(N2CC(C(=O)Nc3nnc(SCCN4CCOCC4)s3)CC2=O)cc1 (stereo not given) | i | i | -8.4 | i | -0.56 | i
Cc1ncc([N+](=O)[O-])n1S(=O)(=O)c1ccc2c(c1)OCCO2 | · | · | · | i | · | ·
O=C(NCc1cccs1)c1cc(S(=O)(=O)N2CCOCC2)ccc1N1CCCC1 | · | · | · | i | · | ·
COc1ccc(-c2noc(N3CCC(C(=O)N(C)c4ccccc4)CC3)n2)cc1 | i | i | -22.8 | i | -0.56 | i
O=C(c1cc(COc2ccc3ncccc3c2)on1)N1CCC(O)CC1 | i | i | -10.0 | i | 0.29 | i
Oc1ccc2ccccc2c1C=Nc1ccccc1-c1nc2ccccc2[nH]1 | i | i | -9.4 | i | 0.78 | 9*
CCCC(=O)NC(Nc1ccccc1F)C(Cl)(Cl)Cl (stereo not given) | i | i | -10.3 | · | -8.12* | i
O=C(CSc1nc2cc(Cl)ccc2s1)NC1CCCc2ccccc21 (stereo not given) | i | -7.82* | -3.4 | i | -1.08 | i
COC(=O)[C@H](CC(C)C)NC(=O)Cn1cnc(C(=O)Nc2ccc(C)c(C)c2)n1 | · | · | · | i | · | ·
O=C(NCC(c1cccs1)N1CCOCC1)c1ccccc1NS(=O)(=O)c1cccc([N+](=O)[O-])c1 (stereo not given) | i | i | -8.8 | i | 0.85 | i
CC(NC(=O)c1ccccc1)C(=O)OCn1nnc2ccccc2c1=O (stereo not given) | · | · | · | i | · | ·
CC(=O)Nc1ccc(N/C=C/C(=O)c2ccc(C)o2)cc1 | i | i | -4.5 | i | -0.76 | i
COc1ccccc1N(CC(=O)Nc1cc(C)on1)S(=O)(=O)c1cccc(C(F)(F)F)c1 | · | · | · | i | · | ·
COc1cccc(CN(C)C(=S)Nc2ccc(C)c(C)c2)c1 | i | i | 4.7* | i | 0.05 | i
SMILES | KCNQ1 pot | KCNK9 block | hERG protect | KCNK3 block | Kir21 inh | KCNQ1 inh
O=[N+]([O-])c1ccc2oc(C(O)c3cccc(Cl)c3)cc2c1 (stereo not given) | i | i | -15.9 | i | 0.03 | 9*
CCCCCCCC/C=C\CCCCCCCC(=O)O | i | i | 13.1* | i | 1.39 | i
Cc1nn2c(c1-c1ccc(Cl)cc1)N=C(c1ccco1)CC2c1ccccc1 (stereo not given) | i | -6.68* | -4.6 | i | 0.37 | 7*
CCCN(CCC)C(=S)NC(=O)c1ccc(Cl)cc1Cl | 55* | i | 24.7* | i | 1.27 | i
O=C(C(Sc1ccccc1)c1ccc(Br)cc1)N1CCOCC1 (stereo not given) | i | i | -8.0 | i | -5.78* | i
CSc1nc2c(cc1C#N)C(=O)CC(C)(C)C2 | i | i | -7.0 | i | 0.06 | i
CC1C/C(=N/Nc2ccc([N+](=O)[O-])cc2[N+](=O)[O-])CC(C)(C)C1 (stereo not given) | i | i | -8.1 | i | -0.84 | 7*
COc1ccc(C(=O)C(CCCCC(CN(C)C)C(=O)c2ccc(OC)cc2)CN(C)C)cc1 (stereo not given) | i | i | -11.0 | i | -2.8 | i
CC(=O)C1CCC2C3CC=C4CC(SC(=N)N)CCC4(C)C3CCC12C (stereo not given) | · | · | · | -9.18* | · | ·
O=C(CC(c1ccccc1)c1ccccc1)Nc1ncn[nH]1 | 24* | i | -1.5 | i | -1.03 | i
COc1ccccc1Cn1c(=S)[nH]c2ccc(F)cc2c1=O | i | i | -3.6 | i | 0.08 | i
CC1(C)CC(=O)C=C(c2ccc(-c3ccccc3)cc2)C1 | · | · | · | i | · | ·
CCOc1ccc(NC(=O)CN(C)C(=O)CCc2ccccc2Cl)cc1OCC | i | i | -22.1 | i | 0.24 | i
Cc1cc(F)ccc1S(=O)(=O)N1CCCCC1CCNC(=O)C(=O)NCc1ccccn1 (stereo not given) | i | i | -16.9 | i | 1.58 | i
O=C(NC1CCN(Cc2ccccc2)CC1)c1ccccc1Cl | i | i | -8.6 | i | 0.85 | i
O=C(NNC(=O)c1ccccc1Cl)c1cc2cc(OC(F)(F)F)ccc2[nH]1 | i | i | -4.8 | i | 0.11 | i
CCn1c(=O)c(-[n+]2ccccc2)c(O)c2ccccc21 | i | i | 8.3* | i | 1.46 | i
COc1ccc(-n2cnc3c(N)nc(N)nc32)cc1 | · | · | · | i | · | ·
Cc1noc(NC(=O)c2ccccc2Cl)c1C#N | i | i | -2.0 | i | 0.29 | i
CCOC(=O)C1CCN(C(=O)c2cc3c(C)cc(C)cc3[nH]2)CC1 | i | i | -2.7 | i | -1.6 | i
COc1cccc(-c2cc(C(=O)O)[nH]n2)c1 | i | i | -7.5 | i | 0 | i
Cc1ccccc1OCC(=O)N1CCN(C(=O)COc2ccccc2C)CC1 | i | i | -2.4 | i | -0.2 | i
